How the values were obtained:
[1] = target: T1, 5-hydroxytryptamine receptor 1A (Rattus norvegicus, UniProt P19327); assay: Displacement of [3H]-8-OH-DPAT from 5-HT1A receptor in Sprague-Dawley albinus rat cerebral cortex membranes after 15 mins
T1 sequence (P19327 whole entry): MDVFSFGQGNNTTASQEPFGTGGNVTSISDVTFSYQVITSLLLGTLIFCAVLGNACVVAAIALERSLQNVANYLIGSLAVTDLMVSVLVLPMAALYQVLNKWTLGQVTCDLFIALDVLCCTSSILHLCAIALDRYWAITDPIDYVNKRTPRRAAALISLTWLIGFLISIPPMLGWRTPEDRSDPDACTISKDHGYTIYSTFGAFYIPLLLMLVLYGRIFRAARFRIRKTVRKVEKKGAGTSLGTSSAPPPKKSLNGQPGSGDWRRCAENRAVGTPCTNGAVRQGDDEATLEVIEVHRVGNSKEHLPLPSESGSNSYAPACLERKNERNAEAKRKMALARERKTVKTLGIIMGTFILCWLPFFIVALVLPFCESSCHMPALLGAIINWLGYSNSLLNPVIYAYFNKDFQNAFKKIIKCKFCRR

[2] = target: 5-hydroxytryptamine receptor 2A (Rattus norvegicus, UniProt P14842); assay: Displacement of [3H]ketanserin from 5HT2A receptor in Sprague-Dawley albinus rat frontal cortex membranes after 15 mins
How it was run: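 Rat frontal cortex membranes (male Sprague–Dawley, 180–200 g). Nonspecific binding was set with 1 μM cinanserin.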

[3] = target: T2, 5-hydroxytryptamine receptor 3A (Rattus norvegicus, UniProt P35563); assay: Displacement of [3H]-LY278584 from 5HT3 receptor in Sprague-Dawley albinus rat cerebral cortex membranes after 30 mins
T2 sequence (P35563 whole entry): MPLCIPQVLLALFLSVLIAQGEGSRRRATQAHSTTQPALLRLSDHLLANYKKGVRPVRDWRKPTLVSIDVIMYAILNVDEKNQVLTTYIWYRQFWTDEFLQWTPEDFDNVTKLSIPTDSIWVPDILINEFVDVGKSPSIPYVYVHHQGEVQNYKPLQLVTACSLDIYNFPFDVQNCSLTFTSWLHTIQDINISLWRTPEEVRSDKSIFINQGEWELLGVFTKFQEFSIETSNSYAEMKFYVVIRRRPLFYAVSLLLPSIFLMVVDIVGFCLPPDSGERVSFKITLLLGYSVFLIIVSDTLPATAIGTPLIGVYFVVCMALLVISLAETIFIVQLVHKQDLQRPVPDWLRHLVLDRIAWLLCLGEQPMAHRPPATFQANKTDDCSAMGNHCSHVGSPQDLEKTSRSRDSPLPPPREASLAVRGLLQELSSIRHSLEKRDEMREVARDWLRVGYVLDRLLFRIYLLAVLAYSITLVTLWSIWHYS

[4] = target: D(2) dopamine receptor (Rattus norvegicus, UniProt P61169); assay: Displacement of [3H]spiperone from dopamine D2 receptor in Sprague-Dawley albinus rat striatal membranes after 15 mins
[5] = target: 5-hydroxytryptamine receptor 7 (Rattus norvegicus, UniProt P32305); assay: Displacement of [3H]-5-CT from 5HT7 receptor in Sprague-Dawley albinus rat hyphalamic membranes after 120 mins
[6] = target: 5-hydroxytryptamine receptor 4 (Rattus norvegicus, UniProt Q62758); assay: Displacement of [3H]GR113808 from 5HT4 receptor in Sprague-Dawley albinus rat striatal membranes after 30 mins by scintillation counting
Sequence of 5-hydroxytryptamine receptor 4 (Q62758 whole entry): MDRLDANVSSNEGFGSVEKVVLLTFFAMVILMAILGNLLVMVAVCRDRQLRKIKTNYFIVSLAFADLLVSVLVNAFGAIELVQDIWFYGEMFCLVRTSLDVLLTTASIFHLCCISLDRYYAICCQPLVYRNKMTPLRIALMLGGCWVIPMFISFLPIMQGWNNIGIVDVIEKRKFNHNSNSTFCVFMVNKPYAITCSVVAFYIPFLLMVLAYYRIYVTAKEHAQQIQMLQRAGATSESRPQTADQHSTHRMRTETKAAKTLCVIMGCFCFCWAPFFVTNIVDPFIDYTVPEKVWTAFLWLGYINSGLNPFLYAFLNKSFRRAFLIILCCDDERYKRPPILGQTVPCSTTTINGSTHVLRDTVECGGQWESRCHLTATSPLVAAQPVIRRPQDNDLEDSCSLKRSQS

Sequence of 5-hydroxytryptamine receptor 2A (P14842 whole entry): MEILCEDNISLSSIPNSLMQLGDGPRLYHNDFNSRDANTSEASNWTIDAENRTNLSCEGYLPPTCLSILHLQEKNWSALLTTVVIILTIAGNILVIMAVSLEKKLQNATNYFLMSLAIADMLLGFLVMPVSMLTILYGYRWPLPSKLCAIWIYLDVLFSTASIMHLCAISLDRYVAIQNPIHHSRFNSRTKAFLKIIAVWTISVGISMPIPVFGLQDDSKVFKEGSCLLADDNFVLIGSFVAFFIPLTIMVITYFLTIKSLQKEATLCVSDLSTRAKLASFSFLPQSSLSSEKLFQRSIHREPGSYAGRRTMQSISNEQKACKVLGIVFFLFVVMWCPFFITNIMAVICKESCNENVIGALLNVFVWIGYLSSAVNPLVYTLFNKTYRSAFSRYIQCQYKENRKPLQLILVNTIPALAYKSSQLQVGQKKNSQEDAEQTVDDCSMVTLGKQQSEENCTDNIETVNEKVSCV
Sequence of D(2) dopamine receptor (P61169 whole entry): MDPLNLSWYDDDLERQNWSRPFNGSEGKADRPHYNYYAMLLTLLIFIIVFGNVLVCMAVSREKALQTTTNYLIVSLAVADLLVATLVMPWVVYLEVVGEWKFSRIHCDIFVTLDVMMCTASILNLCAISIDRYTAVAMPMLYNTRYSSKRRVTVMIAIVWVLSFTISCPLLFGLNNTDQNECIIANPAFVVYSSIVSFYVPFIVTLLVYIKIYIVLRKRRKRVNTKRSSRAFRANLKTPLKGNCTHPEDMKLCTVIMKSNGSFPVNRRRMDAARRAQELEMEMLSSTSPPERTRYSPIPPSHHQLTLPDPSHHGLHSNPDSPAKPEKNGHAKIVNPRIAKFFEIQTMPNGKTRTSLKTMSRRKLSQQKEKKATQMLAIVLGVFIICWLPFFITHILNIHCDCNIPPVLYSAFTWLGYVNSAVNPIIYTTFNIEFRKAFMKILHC
Sequence of 5-hydroxytryptamine receptor 7 (P32305 whole entry): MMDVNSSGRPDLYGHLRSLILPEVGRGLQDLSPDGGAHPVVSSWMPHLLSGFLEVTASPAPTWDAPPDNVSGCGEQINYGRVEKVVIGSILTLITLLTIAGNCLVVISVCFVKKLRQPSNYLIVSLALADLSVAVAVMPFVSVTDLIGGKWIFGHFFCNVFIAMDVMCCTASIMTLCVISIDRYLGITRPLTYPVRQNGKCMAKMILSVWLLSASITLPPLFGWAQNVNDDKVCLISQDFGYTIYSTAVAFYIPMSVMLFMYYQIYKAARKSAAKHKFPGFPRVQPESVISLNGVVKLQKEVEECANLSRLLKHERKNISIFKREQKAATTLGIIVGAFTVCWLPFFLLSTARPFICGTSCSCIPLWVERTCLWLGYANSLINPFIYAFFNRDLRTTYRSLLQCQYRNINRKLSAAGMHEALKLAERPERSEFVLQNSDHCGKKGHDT

| Structure (SMILES) | Ki [1] | Ki [2] | Ki [3] | also measured |
| --- | --- | --- | --- | --- |
| O=c1n(CCCCNCc2cccs2)c(O)c2n1CCC2 | > 1 µM |  |  |  |
| O=c1n(CCCCCNCC2CCc3ccccc3O2)c(O)c2n1CCC2 (stereo not given) |  | > 1 µM | > 1 µM |  |
| O=c1n(CC#CCNCC2CCc3ccccc3O2)c(O)c2n1CCC2 (stereo not given) | > 1 µM |  |  |  |
| O=c1n(Cc2ccc(CNCC3CCc4ccccc4O3)cc2)c(O)c2n1CCC2 (stereo not given) | 0.028 µM | > 1 µM | > 1 µM |  |
| O=c1n(CCCCNCC2CCc3ccccc3O2)c(O)c2n1CCCC2 (stereo not given) |  | > 1 µM | > 1 µM |  |
| O=c1n(CCCCNCc2ccccn2)c(O)c2n1CCC2 | > 1 µM |  |  |  |
| O=c1n(CCCCNCc2cccc3ccccc23)c(O)c2n1CCC2 | > 1 µM |  |  |  |
| O=c1n(CCCCCCNCC2CCc3ccccc3O2)c(O)c2n1CCC2 (stereo not given) |  | > 1 µM | > 1 µM |  |
| O=c1n(CCCCNCCc2ccccn2)c(O)c2n1CCC2 | > 1 µM |  |  |  |
| O=c1n(CCCCNCc2ccccc2)c(O)c2n1CCC2 | > 1 µM |  |  |  |
| O=c1n(CCCCNCCc2ccccc2)c(O)c2n1CCC2 | > 1 µM |  |  |  |
| O=c1scc(O)n1CCCCCNCC1CCc2ccccc2O1 (stereo not given) |  | > 1 µM |  |  |
| O=c1scc(O)n1CCCCCCCCNCC1CCc2ccccc2O1 (stereo not given) |  | > 1 µM |  |  |
| O=c1n(CCCCNCCc2cccs2)c(O)c2n1CCC2 | > 1 µM |  |  |  |
| O=c1scc(O)n1CCCCCCNCC1CCc2ccccc2O1 (stereo not given) |  | > 1 µM |  |  |

More lines, main results first:

| Ki [1] | Ki [2] | Ki [3] | Structure (SMILES) | also measured |
| --- | --- | --- | --- | --- |
|  | > 1 µM | > 1 µM | O=c1n(CCCNCC2CCc3ccccc3O2)c(O)c2n1CCC2 (stereo not given) |  |
|  | > 1 µM |  | O=c1n(CCCCNCc2ccc3ccccc3c2)c(O)c2n1CCC2 |  |
| > 1 µM |  |  | O=c1n(CCCCNCCc2ccco2)c(O)c2n1CCC2 |  |
|  |  | > 1 µM | O=c1n(CCCCNCCc2ccc3ccccc3c2)c(O)c2n1CCC2 | Ki [4]: > 1 µM |
|  | > 1 µM | > 1 µM | O=c1n(CCCCNCc2ccc3ccccc3n2)c(O)c2n1CCC2 |  |
| > 1 µM |  |  | O=c1n(CCCCNCc2ccco2)c(O)c2n1CCC2 |  |
| 0.028 µM | > 1 µM | > 1 µM | O=c1n(CCCCNCCc2cccc3ccccc23)c(O)c2n1CCC2 | Ki [4]: > 1 µM; Ki [5]: > 1 µM; Ki [6]: > 1 µM |
|  | > 1 µM | > 1 µM | O=c1n(Cc2cccc(CNCC3CCc4ccccc4O3)c2)c(O)c2n1CCC2 (stereo not given) |  |
|  | > 1 µM |  | O=c1n(C/C=C/CNCC2CCc3ccccc3O2)c(O)c2n1CCC2 (stereo not given) |  |
|  | > 1 µM |  | O=c1n(CCCCNCC2CCc3ccccc3O2)c(O)c2n1CSC2 (stereo not given) |  |
|  | > 1 µM |  | O=c1scc(O)n1CCCCNCC1CCc2ccccc2O1 (stereo not given) |  |
